Test results published in ChEMBL document CHEMBL1149297 (J Med Chem, 2004).
pEC50: −log10 of the molar value. Activity calls are given as the source filed them. The calls are words filed in the database; no cut-off is given here.

Experiments:
[1] = biological target: Neuronal acetylcholine receptor; alpha4/beta2 (Homo sapiens) (UniProt P17787+P43681); experiment: Displacement of [3H]epibatidine from alpha-4-beta-2 nAChR immobilized on liquid chromatographic stationary phases; assay type: protein-complex assay
[2] = biological target: T1, Neuronal acetylcholine receptor; alpha3/beta4 (Homo sapiens, UniProt P30926+P32297); experiment: Displacement of [3H]epibatidine from alpha-3-beta-4 nAChR immobilized on liquid chromatographic stationary phases; assay type: protein-complex assay
[3] = biological target: T1, Neuronal acetylcholine receptor; alpha3/beta4; experiment: Agonist activity at alpha-3-beta-4 nAChR in KXalpha-3-beta-4R2 cells by rubidium efflux assay relative to nicotine; assay type: functional, cell-based; parameters: concentration or dose not given beside the values
In short: (§1)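 KXα3β4R2 cells (stably expressing α3β4 nAChR) grown in selection MEM with 10% FBS and geneticin, plated on poly(D-lysine) and grown 48 h at 37 °C to >90% confluence. Cells were loaded with 86Rb+ (2 μCi/well) for 4 h at 37 °C and washed three times in buffer A (Hepes/NaCl/KCl/MgSO4/CaCl2/glucose, pH 7.4). Compound in buffer A was applied for 2 min, and efflux was counted by liquid scintillation.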

[4] = biological target: T1, Neuronal acetylcholine receptor; alpha3/beta4; experiment: Agonist activity at alpha-3-beta-4 nAChR in KXalpha-3-beta-4R2 cells by rubidium efflux assay; assay type: functional, cell-based
In short: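 KXα3β4R2 cells stably expressing α3β4 nAChRs, grown in MEM/10% FBS with geneticin selection, plated on poly(D-lysine) and grown 48 h at 37 °C to >90% confluence. Loaded with 86Rb+ (2 μCi/well) 4 h at 37 °C, washed in Hepes-buffered saline pH 7.4, then exposed to compound for 2 min. Released 86Rb+ counted by liquid scintillation.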

[5] = biological target: T1, Neuronal acetylcholine receptor; alpha3/beta4; experiment: Agonist activity at alpha3beta4 nAChR in KXalpha-3-beta-4R2 cells by rubidium efflux assay at 1 mM; assay type: functional, cell-based; in short: as §1

T1 sequence (P30926 whole entry): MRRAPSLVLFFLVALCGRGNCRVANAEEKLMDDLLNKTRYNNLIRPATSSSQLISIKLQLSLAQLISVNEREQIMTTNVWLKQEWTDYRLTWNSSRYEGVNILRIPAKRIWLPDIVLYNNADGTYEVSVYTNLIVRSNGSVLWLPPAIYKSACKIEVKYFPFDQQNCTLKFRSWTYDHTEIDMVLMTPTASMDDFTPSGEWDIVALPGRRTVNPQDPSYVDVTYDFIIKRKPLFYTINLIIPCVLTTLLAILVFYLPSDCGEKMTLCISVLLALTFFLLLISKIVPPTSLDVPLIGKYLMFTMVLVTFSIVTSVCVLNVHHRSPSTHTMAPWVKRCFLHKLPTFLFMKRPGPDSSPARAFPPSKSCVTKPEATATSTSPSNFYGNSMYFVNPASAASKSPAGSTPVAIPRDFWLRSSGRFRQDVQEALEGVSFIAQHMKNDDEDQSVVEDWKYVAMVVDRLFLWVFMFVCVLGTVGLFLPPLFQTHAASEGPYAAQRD
T1 sequence (P32297 whole entry): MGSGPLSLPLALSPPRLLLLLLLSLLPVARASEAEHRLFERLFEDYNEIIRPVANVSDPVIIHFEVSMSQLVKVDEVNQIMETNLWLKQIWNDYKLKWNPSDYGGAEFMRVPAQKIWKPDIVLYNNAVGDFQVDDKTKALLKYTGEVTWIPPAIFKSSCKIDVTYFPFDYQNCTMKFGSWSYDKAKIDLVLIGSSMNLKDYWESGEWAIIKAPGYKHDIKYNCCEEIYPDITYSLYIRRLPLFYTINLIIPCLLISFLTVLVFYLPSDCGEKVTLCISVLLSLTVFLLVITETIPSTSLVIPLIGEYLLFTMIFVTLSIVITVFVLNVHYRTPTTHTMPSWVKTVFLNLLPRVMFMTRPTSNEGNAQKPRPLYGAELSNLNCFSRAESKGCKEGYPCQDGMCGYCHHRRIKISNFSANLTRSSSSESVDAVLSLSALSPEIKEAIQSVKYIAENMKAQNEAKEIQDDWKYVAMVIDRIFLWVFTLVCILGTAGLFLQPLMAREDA

SMILES | Activity [1] [mL] | Activity [2] [mL] | Activity [3] | pEC50 [4] | Activity [5]
COC(=O)N1CC[C@@H]2CCc3ccncc3[C@@H]21 | 0.23 | 0.12 |  |  | 
Clc1ccc(C2CC3CCC2N3)cn1 (configuration not stated) |  |  | inactive |  | 
COC(=O)N1CCC[C@@H]2C[C@@H](Sc3ccccc3)c3cc(Cl)nc(Cl)c3[C@@H]21 |  |  | 100% | 4.74 | 
c1cc2c(cn1)[C@@H]1NCCC[C@@H]1CC2 |  |  | 10% | < 3.00 | Active
COC(=O)N1CC[C@@H]2CCc3ccnc(Cl)c3[C@@H]21 | 0.18 | -0.32 | 10% | < 3.00 | 
COC(=O)N1CC[C@@H]2C=Cc3cc(Cl)nc(Cl)c3[C@@H]21 | 0.28 | 0.28 | 100% | 4.68 | 
COC(=O)N1CCC[C@@H]2C=Cc3cc(Cl)nc(Cl)c3[C@@H]21 |  |  | 75% | 4.86 | 
COC(=O)N1CC[C@@H]2C[C@@H](Sc3ccccc3)c3cc(Cl)nc(Cl)c3[C@@H]21 | 0.17 | -0.04 | 10% | < 3.00 | inactive
CN1CCC[C@H]1c1cccnc1 | 0.26 | 0.16 | 100% |  | 
Clc1cc2c(c(Cl)n1)[C@@H]1NCC[C@@H]1C[C@H]2Sc1ccccc1 |  |  | 35% | 4.58 | 
COC(=O)N1CC[C@@H]2C[C@@H](S(=O)(=O)c3ccccc3)c3cc(Cl)nc(Cl)c3[C@@H]21 | 0.13 | -0.12 | 10% | < 3.00 | 
